The list is not random: actives were taken first. Their share in the collection is about 1.9%.
SR-BI DiI-HDL act: activators of SR-BI mediated DiI-HDL uptake, primary screen, ldlA[mSR-BI] CHO cells, DiI fluorescence; 3 h; 100 = double the neutral-control signal; activation, % at 12.5 µM; hit rate 0.096% among 320,000; AID 504775, 2011;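 active means mean replicate activation of at least 60% and every replicate at or above 60%; inconclusive means mean or all-replicate condition met, but not both; inactive means mean below 60% and not all replicates reaching 60%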
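Assay system: LDL receptor-deficient CHO ldlA cells overexpressing murine SR-BI / Medium: BSA-supplemented, HEPES-buffered Ham's F12, pH 7.4 / Probe or stimulus: DiI-labelled HDL at 10 µg/mL final / Timing: compound with DiI-HDL co-incubation, 3 h at 37 °C / Technique: bottom-read cell fluorescence after medium removal, ex 550/em 595 nm / Measure: HDL uptake via cellular fluorescence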
Rin1 Abl inh: inhibitors of Rin1-Abl protein binding, primary screen, biochemical, TR-FRET; Tyrosine-protein kinase ABL1 (Homo sapiens) + Ras and Rab interactor 1 (Homo sapiens), …; inhibition, % at 7.35 µM; hit rate 0.4% among 360,000; in the data active means inhibition above about 5%, passing the limit was not always enough
GRK2 aptamer HTS: compounds blocking aptamer binding on GRK2 – biochemical, human GRK2, bead flow cytometry, HTS, primary screen; FAM-aptamer displacement from GRK2; inhibition of aptamer binding, % at 10 µM; hit rate 0.59% among 330,000;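 active means inhibition of aptamer binding above 40%, roughly 3 SD of noise, on plates passing a quality check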;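 further: median bead fluorescence of bound FAM aptamer so fluorescent compounds give negative values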
SR-BI DiI inh: inhibitors of SR-BI mediated HDL lipid uptake, primary screen, ldlA[mSR-BI] cells, fluorescence, single point. Scavenger receptor class B member 1 (Mus musculus), Q61009. hit rate 0.96% among 320,000. inhibition, % at 12.5 µM. ldlA[mSR-BI] CHO cells, DiI-HDL uptake fluorescence, 3 h;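 active means mean replicate inhibition of at least 70% and a set share of replicates each scoring 70 or more; inconclusive means meets just one of the two criteria; inactive means fails both criteria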
DiI quencher: quenches DiI-HDL fluorescence, an SR-BI assay artifact. shares compounds with SR-BI DiI inh. cell-free DiI-HDL fluorescence quenching, 30 min. AC50, µM (titrated, usually from 35 µM). hit rate 20% among 470;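 active means quenching, a falling signal, with AC50 below a set limit tied to the top valid dose, actives reach about 32 µM in these data; inconclusive means no clear call, values can overlap the other calls; inactive means rising signal, and the rest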
A number is an active result.

Cc1cnc2ccc(F)cc2c1 was read as Rin1 Abl inh inactive.
`[N-]=[N+]=CC(=O)C(c1ccccc1)(c1ccccc1)c1ccccc1` gave SR-BI DiI-HDL act inactive, Rin1 Abl inh inactive, GRK2 aptamer HTS inactive and SR-BI DiI inh inactive.
For CC(=O)N1CCc2c(sc(NC(=O)c3ccc(S(=O)(=O)N(C)CC4CCCO4)cc3)c2C(N)=O)C1 (stereo not drawn) the results were Rin1 Abl inh inactive.
Screening COc1ccc(N2CC(C(=O)NCCC3=CCCCC3)CC2=O)c(OC)c1 (stereo not drawn) returned SR-BI DiI-HDL act inactive, Rin1 Abl inh inactive, GRK2 aptamer HTS inactive, SR-BI DiI inh 78 and DiI quencher inactive.
For NC(=O)c1cc(-c2ccccc2)sc1NC(=O)CN1CCCCC1 the results were SR-BI DiI-HDL act inactive, Rin1 Abl inh inactive, GRK2 aptamer HTS inactive, SR-BI DiI inh 73 and DiI quencher inactive.
For CN=C1S/C(=C\c2ccc(SC)cc2)C(=O)N1C the results were SR-BI DiI-HDL act inactive, Rin1 Abl inh inactive, GRK2 aptamer HTS inactive and SR-BI DiI inh inactive.
Screening Cc1ccccc1C(=O)NC1CC2CCCC(C1)N2C(=O)Nc1ccccc1 (stereo not drawn) returned SR-BI DiI-HDL act inactive, Rin1 Abl inh inactive, GRK2 aptamer HTS inactive, SR-BI DiI inh inactive and DiI quencher inactive.
For CC(=O)Nc1ccc(-c2ccnc3c2CC(C(=O)Nc2cccc(C(F)(F)F)c2)O3)cc1 (stereo not drawn) the results were Rin1 Abl inh inactive.
COc1ccc(N(CC(=O)NC2CCCC2)C(=O)Cn2nnc(-c3ccc(C)cc3)n2)cc1 was read as SR-BI DiI-HDL act inactive, Rin1 Abl inh inactive, GRK2 aptamer HTS inactive, SR-BI DiI inh inactive and DiI quencher inactive.
For COCCN(Cc1cn(C)nc1-c1ccc(Oc2ccccc2)cc1)C(C)C the results were SR-BI DiI-HDL act inactive, Rin1 Abl inh inactive, GRK2 aptamer HTS inactive, SR-BI DiI inh 82 and DiI quencher inactive.
For CN(C(=O)c1cccc(NC(=O)Cc2ccc(NC(=O)C3CCCN(C(=O)C4CCCC4)C3)cc2)c1)C1CCCC1 (stereo not drawn) the results were SR-BI DiI-HDL act inactive, Rin1 Abl inh inactive and SR-BI DiI inh inactive.
`COc1cc(OC)cc(C(=O)N[C@H](C(=O)Nc2nc(-c3ccc(F)c(F)c3)cs2)C(C)C)c1` gave SR-BI DiI-HDL act inactive, Rin1 Abl inh inactive, GRK2 aptamer HTS inactive, SR-BI DiI inh 84 and DiI quencher inactive.
`CN(C(=O)c1ccc2c(Cl)c3c(nc2c1)CCC3)c1ccccc1` gave SR-BI DiI-HDL act inactive, Rin1 Abl inh inactive, GRK2 aptamer HTS inactive and SR-BI DiI inh inactive.
Screening O=C(NNC(=O)c1ccccc1O)c1ccc(S(=O)(=O)Nc2ccccc2)cc1 returned SR-BI DiI-HDL act inactive, Rin1 Abl inh inactive, GRK2 aptamer HTS inactive, SR-BI DiI inh 113 and DiI quencher 0.4µM.
COc1ccc(-c2nnn(CC(=O)N(CC(=O)NC3CCCC3)c3cccc(C)c3)n2)cc1OC was read as SR-BI DiI-HDL act inactive, Rin1 Abl inh inactive, GRK2 aptamer HTS inactive, SR-BI DiI inh 83 and DiI quencher inactive.
Screening CCCCCCCCOC(=O)CCc1c(C)[nH]c(=S)[nH]c1=O returned SR-BI DiI-HDL act inactive, Rin1 Abl inh inactive, GRK2 aptamer HTS inactive, SR-BI DiI inh 80 and DiI quencher inactive.
`CC(C)CNc1ncnc2c1ncn2[C@H]1CN(Cc2ccc(C(=O)O)cc2)C[C@@H](CO)O1` gave Rin1 Abl inh inactive.
Screening COc1ccc(N2CC(C(=O)NCCc3ccc(Cl)cc3)CC2=O)c(OC)c1 (stereo not drawn) returned SR-BI DiI-HDL act inactive, Rin1 Abl inh inactive, GRK2 aptamer HTS inactive, SR-BI DiI inh 79 and DiI quencher inactive.
Screening CCCC(O)(c1ccc(OC)cc1)C(CN1CCOCC1)c1ccc(Cl)cc1 (stereo not drawn) returned SR-BI DiI-HDL act inactive, Rin1 Abl inh inactive, GRK2 aptamer HTS inactive and SR-BI DiI inh inactive.
Screening OCC1CCCN(c2ncnc3scc(-c4ccccc4)c23)C1 (stereo not drawn) returned SR-BI DiI-HDL act inactive, Rin1 Abl inh inactive, GRK2 aptamer HTS inactive and SR-BI DiI inh inactive.
`COc1ccc(-c2oc(NC(=O)c3ccc(C)cc3)c(C#N)c2-c2ccc(OC)cc2)cc1` gave SR-BI DiI-HDL act inactive, Rin1 Abl inh inactive, GRK2 aptamer HTS inactive and SR-BI DiI inh inactive.
For Cc1cc(C)c(C)c(S(=O)(=O)N2CCC(C(=O)Nc3ccncc3)CC2)c1C the results were SR-BI DiI-HDL act inactive, Rin1 Abl inh inactive, GRK2 aptamer HTS inactive and SR-BI DiI inh inactive.
CCCc1cc(=O)[nH]c(SCC(=O)Nc2cc(S(=O)(=O)N3CCOCC3)ccc2Cl)n1 was read as SR-BI DiI-HDL act inactive, Rin1 Abl inh inactive, GRK2 aptamer HTS inactive and SR-BI DiI inh inactive.
`CCOc1ccccc1/C=C/c1onc(C)c1S(=O)(=O)N1CCC(C(=O)NC(C)(C)C)CC1` gave SR-BI DiI-HDL act inactive, Rin1 Abl inh inactive, GRK2 aptamer HTS inactive, SR-BI DiI inh 84 and DiI quencher inactive.
CCOc1ccc(C(=O)Nc2cccc(NC(=O)c3cccs3)c2)cc1[N+](=O)[O-] was read as SR-BI DiI-HDL act inactive, Rin1 Abl inh inactive and SR-BI DiI inh inactive.
Screening Cc1c(Nc2nc3ccccc3nc2N2CCN(c3ccccc3)CC2)c(=O)n(-c2ccccc2)n1C returned SR-BI DiI-HDL act inactive, Rin1 Abl inh inactive, GRK2 aptamer HTS inactive, SR-BI DiI inh inconclusive and DiI quencher inactive.
N#CCCN(Cc1ccccc1)C(C(=O)NC1CCCCC1)c1cc2ccccc2o1 (stereo not drawn) was read as Rin1 Abl inh inactive.
N#Cc1sc2nc(-c3cccs3)cc(-c3ccc(Cl)cc3)c2c1N was read as SR-BI DiI-HDL act inactive, Rin1 Abl inh inactive, GRK2 aptamer HTS inactive and SR-BI DiI inh inactive.
Screening Cc1nc2ccccc2c2oc(C(=O)Nc3ccc(C(C)C)cc3)cc12 returned SR-BI DiI-HDL act inactive, Rin1 Abl inh inactive, GRK2 aptamer HTS inactive and SR-BI DiI inh inactive.
Screening CCCC(=O)Nc1ccc(C(=O)COC(=O)c2cc(C)oc2C)cc1 returned SR-BI DiI-HDL act inactive, Rin1 Abl inh inactive, GRK2 aptamer HTS inactive and SR-BI DiI inh inactive.
CN1CCN(C(=O)c2cc3c(c(-c4cccc(-c5cc6ccccc6o5)c4)n2)[C@@H](CCO)N(S(=O)C(C)(C)C)C3)CC1 (stereo partly drawn) was read as Rin1 Abl inh inactive.
Screening Cc1sc(NC(=O)c2cccc([N+](=O)[O-])c2)c(C(N)=O)c1-c1ccc(C(C)(C)C)cc1 returned SR-BI DiI-HDL act inactive, Rin1 Abl inh inactive, GRK2 aptamer HTS inactive, SR-BI DiI inh 77 and DiI quencher inactive.
C[C@H](CO)N1C[C@H](C)[C@@H](CN(C)C(=O)Nc2ccccc2)Oc2ncc(-c3ccc(C#N)cc3)cc2C1=O was read as Rin1 Abl inh inactive.
COc1cc2c(cc1OC)-c1cc(NC3CCCC3)nc(=O)n1CC2 was read as SR-BI DiI-HDL act inactive, Rin1 Abl inh inactive, GRK2 aptamer HTS inactive and SR-BI DiI inh inactive.
